ChEMBL document CHEMBL1144747, “(Phenylpiperazinyl-butyl)oxindoles as selective 5-HT7 receptor antagonists” (J Med Chem, 2008)
Activity calls are given as the source filed them. No cut-off for these calls is given here.

Legend:
[1] = target: T1, 5-hydroxytryptamine receptor 1A (Rattus norvegicus) (UniProt P19327); assay: Displacement of [3H]8-OH-DPAT from 5HT1A receptor in rat frontal cortex membrane at 10 nM; type: cell membranes
T1 sequence (whole entry): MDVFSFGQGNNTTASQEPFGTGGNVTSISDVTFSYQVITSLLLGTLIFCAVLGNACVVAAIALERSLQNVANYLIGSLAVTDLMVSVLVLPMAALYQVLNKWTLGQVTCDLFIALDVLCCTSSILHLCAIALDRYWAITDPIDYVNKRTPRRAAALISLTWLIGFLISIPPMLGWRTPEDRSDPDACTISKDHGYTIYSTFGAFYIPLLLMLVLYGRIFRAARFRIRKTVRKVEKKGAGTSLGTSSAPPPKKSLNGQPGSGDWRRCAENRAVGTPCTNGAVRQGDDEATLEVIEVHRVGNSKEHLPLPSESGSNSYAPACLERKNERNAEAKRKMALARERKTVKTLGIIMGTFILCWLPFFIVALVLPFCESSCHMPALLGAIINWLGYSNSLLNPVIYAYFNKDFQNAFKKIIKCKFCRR
Summary of the method: (§1)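 Rat tissue homogenized in 50 mM Tris-HCl pH 7.7, washed by repeated 40000g spins with a 10 min 37 °C incubation. Buffer: Tris-HCl, 6.66 mM CaCl2, 16.66 µM pargyline, 0.166% ascorbate. Labelled with 1.5 nM [3H]8-OH-DPAT, 45 min at 25 °C; nonspecific with 10 µM 5-HT. GF/B filtration, then scintillation counting; percent inhibition.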

[2] = target: T2, 5-hydroxytryptamine receptor 7 (Homo sapiens, UniProt P34969); assay: Displacement of [3H]LSD from human recombinant 5HT7 receptor expressed in CHO cells; type: cell-based; details: read-out: Ki
T2 sequence (P34969 whole entry): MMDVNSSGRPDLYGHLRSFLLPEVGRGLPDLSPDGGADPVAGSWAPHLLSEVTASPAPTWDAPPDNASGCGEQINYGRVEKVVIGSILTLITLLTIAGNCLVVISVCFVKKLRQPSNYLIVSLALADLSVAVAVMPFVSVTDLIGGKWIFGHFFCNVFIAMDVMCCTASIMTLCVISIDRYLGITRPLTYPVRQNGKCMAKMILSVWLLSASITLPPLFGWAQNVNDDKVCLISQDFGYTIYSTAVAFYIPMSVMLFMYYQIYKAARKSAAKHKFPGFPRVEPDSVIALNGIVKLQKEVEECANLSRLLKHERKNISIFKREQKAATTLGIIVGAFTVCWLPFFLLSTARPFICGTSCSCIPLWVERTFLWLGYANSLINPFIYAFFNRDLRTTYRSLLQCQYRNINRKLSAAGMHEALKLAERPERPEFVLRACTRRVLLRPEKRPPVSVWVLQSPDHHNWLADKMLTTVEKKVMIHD
Summary of the method: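 Cloned human 5-HT7 receptor from CHO cells, labelled with [3H]LSD; nonspecific binding with 25 µM clozapine. Stopped by filtration on PEI-soaked GF/C filters, then scintillation counting. Ki from two displacement curves of nine concentrations each, run in triplicate.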

[3] = tested on: Rattus norvegicus; assay: Anxiolytic activity in ip dosed Wistar rat assessed as number of punished licks for 5 mins by conflict drinking test; type: functional; details: read-out: MED
Summary of the method: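 Modified Vogel test in male Wistar rats, 160–180 g, water-deprived 48 h and fasted 24 h. Dosed ip 30 min before test. After a 30 s free-drinking period, 600 µA, 0.6 s shocks came through the spout every 20 licks over 5 min. Punished licks counted; minimal effective dose reported.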

[4] = target: T1, 5-hydroxytryptamine receptor 1A (Rattus norvegicus); assay: Displacement of [3H]8-OH-DPAT from 5HT1A receptor in rat frontal cortex membrane at 0.1 uM; type: cell membranes; summary of the method: as §1
[5] = tested on: Mus musculus; assay: Anxiolytic activity in ip dosed NMRI mouse assessed as behavioral activity for 5 mins by light dark assay; type: functional; details: read-out: MED
Summary of the method: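 Male NMRI mice, 25–33 g, kept in a dark room and dosed ip 30 min before test, then placed in the centre of the lit area. Over 5 min, time in each area, transitions, and horizontal and vertical activity were recorded. Minimal effective dose by one-way ANOVA with Duncan's test.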

[6] = species on record: Rattus norvegicus; assay: Metabolic stability in rat; type: ADME, organism-based; details: in vitro
[7] = target: T2, 5-hydroxytryptamine receptor 7; assay: Antagonist activity at human 5HT7A receptor expressed in CHO cells assessed as inhibition of […]-induced cAMP elevation at 1 uM; type: functional, cell-based; parameters: scale not given: the % may be the effect or the level left
Summary of the method: (§2)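 CHO cells stably expressing human 5-HT7A, cultured in F12:DMEM with 5% FCS, seeded 24 h ahead. Compounds from 1 mM DMSO stock (final DMSO 0.1%) preincubated 10 min, then 20 min with 10 nM 5-CT at 37 °C. Cells lysed, cAMP by EIA, normalized to BCA protein. The 5-CT-induced level is taken as 100%; six independent experiments.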

[8] = target: T2, 5-hydroxytryptamine receptor 7; assay: Antagonist activity at human 5HT7A receptor expressed in CHO cells assessed as inhibition of […]-induced cAMP elevation at 10 nM administered before […] challenge; type: functional, cell-based; parameters: scale not given: the % may be the effect or the level left; summary of the method: as §2

CCC1(CCCCN2CCN(c3ccccc3OC)CC2)C(=O)Nc2ccccc21 (stereo unspecified)
Activity [1]: 28%
Ki [2]: 5.38 nM
minimal effective dose [3]: 10 mg/kg
Activity [4]: 79%

CCC1(CCCN2CCN(c3cccc(Cl)c3)CC2)C(=O)Nc2ccccc21 (stereo unspecified)
minimal effective dose [5]: 3 mg/kg
Activity [1]: 57%
Ki [2]: 21 nM
minimal effective dose [3]: > 20 mg/kg
Activity [4]: 91%

CCC1(CCCCN2CCN(c3ccc(Cl)cc3)CC2)C(=O)Nc2ccccc21 (stereo unspecified)
minimal effective dose [5]: > 10 mg/kg
Activity [1]: 2%
Ki [2]: 0.38 nM
minimal effective dose [3]: 10 mg/kg
Stability [6]: 9%
Activity [4]: 11%

CCC1(CCCCN2CC=C(c3ccc(Cl)cc3)CC2)C(=O)Nc2ccccc21 (stereo unspecified)
Ki [2]: 1.02 nM
minimal effective dose [3]: > 20 mg/kg
Activity [7]: > 95%
Activity [4]: 10%
Activity [8]: inactive

CCC1(CCCCN2CCC(c3ccc(F)cc3)CC2)C(=O)Nc2ccccc21 (stereo unspecified)
minimal effective dose [5]: > 10 mg/kg
Ki [2]: 5.3 nM
minimal effective dose [3]: 20 mg/kg
Activity [4]: 11%

CCC1(CCCCN2CCN(c3ccc(F)c(Cl)c3)CC2)C(=O)Nc2ccccc21 (stereo unspecified)
Activity [1]: 0%
Ki [2]: 0.6 nM
minimal effective dose [3]: > 20 mg/kg
Activity [4]: 14%

CCC1(CCCCN2CCN(c3ccc(OC)cc3)CC2)C(=O)Nc2ccccc21 (stereo unspecified)
Activity [1]: 3%
Ki [2]: 25.4 nM
minimal effective dose [3]: > 20 mg/kg
Activity [4]: 24%

CCC1(CCCCN2CCN(c3cccc(OC)c3)CC2)C(=O)Nc2ccccc21 (stereo unspecified)
Activity [1]: 6%
Ki [2]: 2.55 nM
minimal effective dose [3]: > 20 mg/kg
Activity [4]: 33%

CC(C)CC1(CCCCN2CCN(c3cccc(Cl)c3)CC2)C(=O)Nc2ccccc21 (stereo unspecified)
minimal effective dose [5]: > 10 mg/kg
Ki [2]: 1.8 nM
minimal effective dose [3]: 10 mg/kg
Activity [7]: > 95%
Activity [4]: 12%
Activity [8]: inactive

CCC1(CCCCCN2CCN(c3cccc(Cl)c3)CC2)C(=O)Nc2ccccc21 (stereo unspecified)
minimal effective dose [5]: > 10 mg/kg
Activity [1]: 12%
Ki [2]: 1.45 nM
minimal effective dose [3]: > 10 mg/kg
Activity [7]: > 95%
Activity [4]: 43%
Activity [8]: 20%

CCC1(CCCCN2CCC(C)CC2)C(=O)Nc2ccccc21 (stereo unspecified)
Activity [7]: > 95%
Activity [4]: 0%

CCC1(CCCCN2CCN(c3ccccc3Cl)CC2)C(=O)Nc2ccccc21 (stereo unspecified)
Activity [1]: 9%
Ki [2]: 5.11 nM
minimal effective dose [3]: > 20 mg/kg
Activity [4]: 51%

CCC1(CCCCN2CCN(c3cccc(Cl)c3)CC2)C(=O)Nc2cc(F)c(Cl)cc21 (stereo unspecified)
Ki [2]: 9.07 nM
minimal effective dose [3]: 20 mg/kg
Activity [4]: 16%

CCC1(CCCCN2CCc3sccc3C2)C(=O)Nc2ccccc21 (stereo unspecified)
minimal effective dose [5]: > 10 mg/kg
Ki [2]: 4.31 nM
minimal effective dose [3]: > 20 mg/kg
Activity [4]: 29%

CCC1(CCCCN2CCN(c3ccc(Cl)cc3)CC2)C(=O)Nc2c(Cl)cc(Cl)cc21 (stereo unspecified)
minimal effective dose [5]: < 1 mg/kg
Ki [2]: 10.1 nM
minimal effective dose [3]: < 5 mg/kg
Stability [6]: 76%
Activity [4]: 5%

O=C1Nc2ccc(F)cc2C1CCCCN1CCN(c2cccc(Cl)c2)CC1 (stereo unspecified)
Ki [2]: 1.96 nM
minimal effective dose [3]: > 20 mg/kg
Activity [4]: 43%

CCC1(CCCCN2CCN(c3ccc(F)cc3)CC2)C(=O)Nc2ccccc21 (stereo unspecified)
minimal effective dose [5]: < 1 mg/kg
Activity [1]: 12%
Ki [2]: 0.43 nM
minimal effective dose [3]: 10 mg/kg
Activity [4]: 10%

CCC1(CCCCN2CCN(c3ccc(Cl)cc3)CC2)C(=O)Nc2ccc(F)cc21 (stereo unspecified)
minimal effective dose [5]: > 10 mg/kg
Ki [2]: 2.81 nM
minimal effective dose [3]: > 20 mg/kg
Activity [4]: 9%

CCC1(CCCCN2CCN(c3ccccc3OC)CC2)C(=O)N(Cc2ccccc2)c2ccccc21 (stereo unspecified)
Activity [1]: 32%
Ki [2]: 6.57 nM
minimal effective dose [3]: > 20 mg/kg
Activity [4]: 86%

CCC1(CCCCN2CCN(c3cccc(Cl)c3)CC2)C(=O)Nc2ccc(Cl)cc21 (stereo unspecified)
Ki [2]: 8.27 nM
minimal effective dose [3]: > 20 mg/kg
Activity [4]: 18%
